Data as given in ChEMBL document CHEMBL4024783, “Alkylated Piperazines and Piperazine-Azole Hybrids as Antifungal Agents” (J Med Chem, 2018).
Converted amounts (≈) assume the structure as drawn. The source made the active and inactive calls. The calls are words filed in the database; no cut-off is given here.

Tests used:
[1] = test system: BEAS-2B; assay: Cytotoxicity against human BEAS2B cells at 7.8 ug/mL after 24 hrs by resazurin-based fluorescence assay; format: cell-based
Procedure, shortened: (§1)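 Cells grown in DMEM with 10% FBS at 37 °C, 5% CO2, and seeded at 10000 (HEK-293) or 3000 (BEAS-2B, A549) per well. After 16 h, exposed 24 h to 0.13–31 µg/mL final in medium with 0.1–0.4% DMSO. Resazurin added for 6–10 h; fluorescence read at 560/590 nm and survival normalized to DMSO control after background subtraction. Triton X-100 12.5% v/v positive control; duplicate.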

[2] = test system: Candida albicans; assay: Antifungal activity against Candida albicans ATCC 10231 after 48 hrs by broth dilution method; format: functional; conditions: ATCC 10231, 48 h
[3] = test system: Candida albicans; assay: Antifungal activity against itraconazole and fluconazole resistant Candida albicans ATCC 90819 after 48 hrs by broth dilution method; format: functional; conditions: Candida albicans, ATCC 90819, 48 h
Procedure, shortened: (§2)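 CLSI M27-A3 broth microdilution with minor modifications. Overnight YPD culture grown at 35 °C, 200 rpm, adjusted to OD600 0.12, diluted in RPMI 1640 buffered to pH 7.0 with 0.165 M MOPS to a final 1–2 × 10^3 CFU/mL. Test compounds at 0.015–31.3 µg/mL, 48 h at 35 °C, DMSO <1.25%. […] Triplicate.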

[4] = test system: Candida albicans; assay: Antifungal activity against itraconazole and fluconazole resistant Candida albicans ATCC MYA-1003 after 48 hrs by broth dilution method; format: functional; conditions: Candida albicans, ATCC MYA-1003, 48 h; procedure, shortened: as §2
[5] = test system: Candida albicans; assay: Antifungal activity against itraconazole and fluconazole resistant Candida albicans ATCC MYA-1237 after 48 hrs by broth dilution method; format: functional; conditions: Candida albicans, ATCC MYA-1237, 48 h; procedure, shortened: as §2
[6] = test system: Candida albicans; assay: Inhibition of 14alpha-demethylase in Candida albicans ATCC 10231 assessed as total sterol levels at […] by GC-MS analysis; set-up: scale not given: the % may be the effect or the level left
[7] = test system: Candida albicans; assay: Antifungal activity against Candida albicans ATCC 10231 after 48 hrs in the presence of 10% FBS by broth dilution method; format: functional; conditions: ATCC 10231, 48 h
[8] = test system: Candida parapsilosis; assay: Antifungal activity against Candida parapsilosis ATCC 22019 after 48 hrs by broth dilution method; format: functional; conditions: Lodderomyces parapsilosis, ATCC 22019, 48 h
[9] = test system: Candida albicans; assay: Fungicidal activity against Candida albicans ATCC 10231 at 4 times MIC incubated for 24 hrs by time kill assay; format: functional
Procedure, shortened: (§3)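 Overnight YPD cultures were diluted in RPMI 1640 to OD600 0.12–0.13; initial inoculum 1–4 × 10^5 CFU/mL. […] Shaken at 200 rpm, 35 °C, for 24 h, sampling at 0, 3, 6, 9, 12 and 24 h. Serial dilutions were plated on PDA and CFU counted; detection limit 100 CFU/mL; duplicate.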

[10] = test system: Candida albicans; assay: Inhibition of 14alpha-demethylase in Candida albicans ATCC 10231 assessed as eburicol levels at […] by GC-MS analysis; set-up: scale not given: the % may be the effect or the level left
[11] = test system: A549; assay: Cytotoxicity against human A549 cells up to 7.8 ug/mL after 24 hrs by resazurin based fluorescence assay; format: cell-based; conditions: a549, 24 h; procedure, shortened: as §1
[12] = test system: Candida parapsilosis; assay: Fungistatic activity against Candida parapsilosis ATCC 22019 up to 8 times MIC incubated for 24 hrs by time kill assay; format: functional; procedure, shortened: as §3
[13] = Solubility of the compound in DMSO; format: physicochemical
[14] = test system: Candida albicans; assay: Antibiofilm activity against voriconazole resistant Candida albicans ATCC 64124 sessile cells incubated for 24 hrs by XTT reduction assay; format: functional; conditions: ATCC 64124, 24 h
Procedure, shortened: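 Strain B grown overnight in YPD broth at 35 °C, diluted to OD600 0.1 (~10^6 CFU/mL), then grown statically for 24 h at 37 °C to form biofilm. Washed with PBS, then drug in RPMI 1640 at 0.12–62.5 µg/mL for 24 h at 37 °C. Read-out: XTT 0.5 mg/mL with menadione 1 µM, 2 h, A490. SMIC50/SMIC80 are 50%/80% decreases versus drug-free biofilm. Duplicate.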

[15] = test system: Aspergillus nidulans; assay: Antifungal activity against Aspergillus nidulans ATCC 38163 after 48 hrs by broth dilution method; format: functional; conditions: Aspergillus nidulans, ATCC 38163, 48 h
Procedure, shortened: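 A. nidulans run per CLSI M38-A2. PDA spores were filtered through glass wool and counted by hemocytometer. Test range 0.03–31.3 µg/mL in MOPS-buffered RPMI 1640 (pH 7.0), final 5 × 10^5 CFU/mL.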

[16] = test system: Candida albicans; assay: Inhibition of 14alpha-demethylase in Candida albicans ATCC 10231 assessed as lanosterol levels at […] by GC-MS analysis; set-up: scale not given: the % may be the effect or the level left
[17] = test system: HEK293; assay: Cytotoxicity against HEK293 cells at 7.8 ug/mL after 24 hrs by resazurin-based fluorescence assay; format: cell-based; conditions: human, hek293, 24 h; procedure, shortened: as §1
[18] = test system: Candida albicans; assay: Antifungal activity against Candida albicans ATCC 10231 at 3.9 ug/mL incubated for 1 hr by propidium iodide staining-based fluorescence microscopic method; format: functional
Procedure, shortened: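 C. albicans ATCC 10231 from an overnight YPD culture (35 °C, 200 rpm) was transferred into RPMI 1640 and exposed to drug. Membrane integrity was assessed by uptake of propidium iodide under fluorescence microscopy.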

[19] = test system: Candida albicans; assay: Antifungal activity against itraconazole and fluconazole susceptible Candida albicans ATCC MYA-2310 after 48 hrs by broth dilution method; format: functional; conditions: Candida albicans, ATCC MYA-2310, 48 h
[20] = test system: Nakaseomyces glabratus; assay: Antifungal activity against Candida glabrata ATCC 2001 after 48 hrs by broth dilution method; format: functional, CBS 138; conditions: Nakaseomyces glabratus, CBS 138, 48 h
[21] = test system: Aspergillus flavus; assay: Antifungal activity against Aspergillus flavus ATCC MYA-3631 after 48 hrs by broth dilution method; format: functional; conditions: ATCC MYA-3631, 48 h
[22] = test system: Candida parapsilosis; assay: Antifungal activity against Candida parapsilosis ATCC 22019 after 48 hrs in the presence of 10% FBS by broth dilution method; format: functional; conditions: Lodderomyces parapsilosis, ATCC 22019, 48 h
[23] = test system: Candida albicans; assay: Antifungal activity against Candida albicans ATCC 64124 after 48 hrs by broth dilution method; format: functional; conditions: Candida albicans, ATCC 64124, 48 h; procedure, shortened: as §2
[24] = test system: Candida albicans; assay: Inhibition of 14alpha-demethylase in Candida albicans ATCC 10231 assessed as 14alpha-methyl ergosta-8,24(28)-dien-3beta,6alpha-diol levels at […] by GC-MS analysis; set-up: scale not given: the % may be the effect or the level left
[25] = test system: Candida albicans; assay: Inhibition of 14alpha-demethylase in Candida albicans ATCC 10231 assessed as ergosterol levels at […] by GC-MS analysis; set-up: scale not given: the % may be the effect or the level left
[26] = Aqueous solubility of the compound; format: physicochemical; conditions: buffer
[27] = test system: Aspergillus nidulans; assay: Antifungal activity against Aspergillus nidulans ATCC 38163 after 48 hrs in the presence of 10% FBS by broth dilution method; format: functional; conditions: ATCC 38163, 48 h
[28] = test system: Aspergillus terreus; assay: Antifungal activity against Aspergillus terreus ATCC MYA-3633 after 48 hrs by broth dilution method; format: functional; conditions: Aspergillus terreus, ATCC MYA-3633, 48 h
Procedure, shortened: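 Molds tested per CLSI M38-A2. Spores were harvested from sporulating PDA cultures by filtering through glass wool and counted on a hemocytometer. Serial dilutions (0.03–31.3 µg/mL) were made in RPMI 1640 buffered to pH 7.0 with 0.165 M MOPS, final inoculum 5 × 10^5 CFU/mL.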

[29] = test system: Pichia kudriavzevii; assay: Antifungal activity against Candida krusei ATCC 6258 after 48 hrs by broth dilution method; format: functional; conditions: Pichia kudriavzevii, ATCC 6258, 48 h
Procedure, shortened: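 Yeasts tested per CLSI M27-A3 with minor changes. An overnight YPD culture (35 °C, 200 rpm) was adjusted to OD600 0.12 and diluted in MOPS-buffered RPMI 1640 (pH 7.0) to a final 1–2 × 10^3 CFU/mL. Compounds 0.015–31.3 µg/mL, DMSO <1.25%.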

[30] = test system: Candida albicans; assay: Antifungal activity against itraconazole and fluconazole susceptible Candida albicans ATCC MYA-2876 after 48 hrs by broth dilution method; format: functional; conditions: Candida albicans, ATCC MYA-2876, 48 h
[31] = test system: A549; assay: Cytotoxicity against human A549 cells up to 15.5 ug/mL after 24 hrs by resazurin-based fluorescence assay; format: cell-based; conditions: a549, 24 h; procedure, shortened: as §1

Row | SMILES | Activity [1] | MIC [2] [µM] | MIC [3] [µM] | MIC [4] [µM] | MIC [5] [µM] | MIC [8] [µM] | MIC [15] [µM] | Activity [17] | MIC [19] [µM] | MIC [20] [µM] | MIC [21] [µM] | MIC [23] [µM] | MIC [28] [µM] | MIC [29] [µM] | further results
1 | CCCCCCCCCCN1CCN(CC(O)(Cn2cncn2)c2ccc(F)cc2F)CC1 (stereo unspecified) | Toxic | 2.1 (≈ 0.974 µg/mL) | 8.4 (≈ 3.89 µg/mL) | 8.4 (≈ 3.89 µg/mL) | 16.8 (≈ 7.79 µg/mL) | 0.03 (≈ 0.0139 µg/mL) | 2.1 (≈ 0.974 µg/mL) | Toxic | 16.8 (≈ 7.79 µg/mL) | > 67.5 | 0.5 (≈ 0.232 µg/mL) | 8.4 (≈ 3.89 µg/mL) | 2.1 (≈ 0.974 µg/mL) | 4.2 (≈ 1.95 µg/mL) | Activity [6]: 2.8 to 14.4%; MIC [7]: 0.975 µg/mL; Activity [9]: Active; Activity [10]: 1.25%; Activity [11]: Non-Toxic; Activity [12]: Active; solubility [13]: Soluble; MIC50 [14]: 15.6 µg/mL (≈ 33.6 µM); MIC80 [14]: 62.5 µg/mL (≈ 135 µM); Activity [16]: 33.4%; Activity [18]: inactive; MIC [22]: 0.06 µg/mL; Activity [24]: 15.4%; Activity [25]: 30.1%; solubility [26]: Soluble; MIC [27]: 0.975 µg/mL
2 | CCCCCCCCN1CCN(CC(O)(Cn2cncn2)c2ccc(F)cc2F)CC1 (stereo unspecified) | Toxic | 9 (≈ 3.92 µg/mL) | 35.8 (≈ 15.6 µg/mL) | 2.2 to 71.9 (≈ 0.958 to 31.3 µg/mL) | 71.9 (≈ 31.3 µg/mL) | 0.1 (≈ 0.0436 µg/mL) | 9 (≈ 3.92 µg/mL) | Toxic | > 71.9 | 35.8 (≈ 15.6 µg/mL) | 4.5 (≈ 1.96 µg/mL) | 71.9 (≈ 31.3 µg/mL) | 9 (≈ 3.92 µg/mL) | 17.9 (≈ 7.8 µg/mL) | MIC [30]: 71.9 µM (≈ 31.3 µg/mL); Activity [31]: Non-Toxic
